Assay results as given in ChEMBL document CHEMBL1136531, “Sphingomyelin analogues as inhibitors of sphingomyelinase” (Bioorg Med Chem Lett, 2003).

Biological target: T1, Sphingomyelin phosphodiesterase 2 (Rattus norvegicus, UniProt Q9ET64)
T1 sequence (Q9ET64 whole entry): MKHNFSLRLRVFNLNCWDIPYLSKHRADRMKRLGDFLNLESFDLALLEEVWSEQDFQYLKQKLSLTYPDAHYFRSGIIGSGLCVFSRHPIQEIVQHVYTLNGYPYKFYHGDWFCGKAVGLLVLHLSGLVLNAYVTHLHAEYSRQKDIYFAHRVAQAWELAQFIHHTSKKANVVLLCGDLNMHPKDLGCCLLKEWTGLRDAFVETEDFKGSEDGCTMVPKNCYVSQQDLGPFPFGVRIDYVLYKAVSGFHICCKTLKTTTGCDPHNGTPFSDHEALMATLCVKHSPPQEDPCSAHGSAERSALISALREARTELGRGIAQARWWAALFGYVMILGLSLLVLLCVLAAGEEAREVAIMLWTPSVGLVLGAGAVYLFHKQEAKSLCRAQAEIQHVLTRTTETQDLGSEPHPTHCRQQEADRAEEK
Assay: Inhibitory concentration against the membrane neutral magnesium-dependent Sphingomyelinase (N-SMase) using rat brain microsomes as the enzyme source
Method in brief: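 Rat brain microsomes served as the enzyme source and were incubated 25 min at 37 °C with 0.3mM ¹⁴C-labelled sphingomyelin in 100 mM Tris–HCl (pH 7.5), 20 mM MgCl₂ and 0.25% Triton X-100, across a range of inhibitor concentrations. Released radioactive phosphorylcholine was separated by chloroform/methanol (2/1) extraction and counted by scintillation in the aqueous phase. IC₅₀ was derived from these counts.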

IC50	SMILES
> 100 µM	CCCCCCCCCCCCC/C=C/[C@@H](O)[C@H](COC(=O)NCc1ccncc1)NC(=O)OC(C)(C)C
8.7 µM	CCCCCCCCCCCCC/C=C/[C@@H](O)[C@H](COC(=O)NCC[N+](C)(C)C)NC(=O)C(C)(C)C
4.1 µM	CCCCCCCCCCCCC/C=C/[C@@H](O)[C@H](COC(=O)NCCN(C)C)NC(=O)C(C)(C)C
77 µM	CCCCCCCCCCCCC/C=C/[C@@H](O)[C@H](COC(=O)NCCC(C)(C)C)NC(=O)C(C)(C)C
> 100 µM	CCCCCCCCCCCCC/C=C/[C@@H](O)[C@H](COC(=O)NCc1ccncc1)NC(=O)CCCCCCCCCCCCCCCCC
8.2 µM	CCCCCCCCCCCCC/C=C/[C@@H](O)[C@H](COC(=O)NCc1ccc(N(C)C)cc1)NC(=O)C(C)(C)C
4.9 µM	CCCCCCCCCCCCC/C=C/[C@@H](O)[C@H](COC(=O)NCCCN(C)C)NC(=O)C(C)(C)C
> 100 µM	CCCCCCCCCCCCC/C=C/[C@@H](O)[C@H](COC(=O)NCc1ccncc1)NC(C)=O
7.9 µM	CCCCCCCCCCCCC/C=C/[C@@H](O)[C@H](COC(=O)Nc1ccccn1)NC(=O)C(C)(C)C
1.8 µM	CCCCCCCCCCCCC/C=C/[C@@H](O)[C@H](COC(=O)NCc1ccncc1)NC(=O)C(C)C
18 µM	CCCCCCCCCCCCC/C=C/[C@@H](O)[C@H](COC(=O)NCCN(C(C)C)C(C)C)NC(=O)C(C)(C)C
5 µM	CCCCCCCCCCCCC/C=C/[C@@H](O)[C@H](COC(=O)NCc1ccccn1)NC(=O)C(C)(C)C
8.4 µM	CCCCCCCCCCCCC/C=C/[C@@H](O)[C@H](COC(=O)NCCc1ccccn1)NC(=O)C(C)(C)C
2.1 µM	CCCCCCCCCCCCC/C=C/[C@@H](O)[C@H](COC(=O)NCc1cccnc1)NC(=O)C(C)(C)C
31 µM	CCCCCCCCCCCCC/C=C/[C@@H](O)[C@H](COC(=O)CCCN(C)C)NC(=O)C(C)(C)C
> 100 µM	CCCCCCCCCCCCC/C=C/C(O)C(N)COC(=O)NCc1ccncc1 (single isomer, unassigned)
